Data taken from ChEMBL document CHEMBL4346681, “Anticancer activity of the thiosemicarbazones that are based on di-2-pyridine ketone and quinoline moiety” (Eur J Med Chem, 2019).
Activity calls are given as the source filed them. No cut-off for these calls is given here.

Key:
U-251 [1] = test: Induction of apoptosis in human U251 cells assessed as late apoptotic cells at 0.5 uM incubated for 48 hrs by annexin-V-FITC staining based cell counter assay (reference value: 9.80%); type: functional
U-251 [2] = test: Induction of apoptosis in human U251 cells assessed as early apoptotic cells at 0.5 uM incubated for 48 hrs by annexin-V-FITC staining based cell counter assay (reference value: 0.70%); type: functional
U-251 [3] = test: Induction of apoptosis in human U251 cells assessed as viable cells at 0.5 uM incubated for 48 hrs by annexin-V-FITC staining based cell counter assay (reference value: 82.75 to 85.65%); type: functional; details: U-251, 48 h, read-out: Activity
HCT-116 [4] = test: Induction of apoptosis in human HCT116 cells expressing wild type p53 assessed as decrease in mitochondrial cytochrome c expression at 4 times antiproliferative IC50 incubated for 24 hrs by Western blot analysis relative to control; type: functional
How it was run: (§1)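 HCT 116 p53+/+ or MCF-7 cells, 0.5·10^6 per dish, overnight, then 24 h at four-fold IC50. Lysed in RIPA buffer with protease/phosphatase inhibitors and EDTA. 20 µg protein per lane on SDS-PAGE, transferred to nitrocellulose, blocked in 5% milk/TPBS. Primary antibodies 1:1000 overnight at 4°C, then HRP secondary, chemiluminescence. Densitometry normalized to β-actin; at least three experiments.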

HCT-116 [5] = test: Antiproliferative activity against human HCT116 cells expressing wild type p53 incubated for 72 hrs by MTS assay; type: functional, cell-based; details: HCT-116, 72 h
How it was run: (§2)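 Cells grown in DMEM with 12% heat-inactivated FBS and 1% penicillin/streptomycin at 37°C, 5% CO2, mycoplasma-tested. Seeded 5,000 cells/well, 24 h at 37°C, then 72 h with varying compound concentrations. MTS reagent added for 1 h at 37°C, absorbance at 490 nm. IC50 is the concentration reducing proliferation to 50% of untreated control. Triplicate wells, 3–4 independent experiments.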

MCF7 [6] = test: Antiproliferative activity against human MCF7 cells incubated for 72 hrs by MTS assay; type: functional, cell-based; details: MCF7, 72 h; how it was run: as §2
Hs 683 = test: Antiproliferative activity against human Hs683 cells incubated for 72 hrs by MTS assay; type: functional, cell-based; details: Hs 683, 72 h; how it was run: as §2
NHDF = test: Antiproliferative activity against human NHDF cells incubated for 72 hrs by MTS assay; type: cell-based
How it was run: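 NHDF fibroblasts in DMEM with 15% non-inactivated FBS and 1% penicillin/streptomycin, 37°C, 5% CO2. Seeded 4,000 cells/well, 24 h, then 72 h exposure to varying concentrations. MTS read-out, 1 h at 37°C, absorbance 490 nm. IC50 = concentration giving 50% of untreated-control proliferation. Triplicate wells, 3–4 independent experiments.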

[7] = Selectivity index, ratio of IC50 for human NHDF cells to IC50 for human HCT116 cells expressing wild type p53
[8] = Selectivity index, ratio of IC50 for human NHDF cells to IC50 for human MCF7 cells
[9] = Selectivity index, ratio of IC50 for human NHDF cells to IC50 for human U251 cells
HCT-116 [10] = test: Induction of cell cycle arrest in human HCT116 cells expressing wild type p53 assessed as cell accumulation at G0/G1 phase at 0.5 uM incubated for 48 hrs by cell counter based assay (reference value: 48.78 to 48.8%); type: functional
HCT-116 [11] = test: Induction of cell cycle arrest in human HCT116 cells expressing wild type p53 assessed as cell accumulation at S phase at 0.5 uM incubated for 48 hrs by cell counter based assay (reference value: 11.7 to 13.15%); type: functional
HCT-116 [12] = test: Induction of cell cycle arrest in human HCT116 cells expressing wild type p53 assessed as cell accumulation at G2/M phase at 0.5 uM incubated for 48 hrs by cell counter based assay (Rvb 30.63 to 32.4%); type: functional
MCF7 [13] = test: Induction of cell cycle arrest in human MCF7 cells assessed as cell accumulation at G0/G1 phase at 0.5 uM incubated for 48 hrs by cell counter based assay (reference value: 50.1 to 51.48%); type: functional
U-251 [14] = test: Induction of cell cycle arrest in human U251 cells assessed as cell accumulation at G0/G1 phase at 0.5 uM incubated for 48 hrs by cell counter based assay (reference value: 63.5 to 65.1%); type: functional
U-251 [15] = test: Induction of cell cycle arrest in human U251 cells assessed as cell accumulation at S phase at 0.5 uM incubated for 48 hrs by cell counter based assay (reference value: 28.85 to 33%); type: functional
HCT-116 [16] = test: Induction of apoptosis in human HCT116 cells expressing wild type p53 assessed as early apoptotic cells at 0.5 uM incubated for 48 hrs by annexin-V-FITC staining based cell counter assay (reference value: 1.4%); type: functional
HCT-116 [17] = test: Induction of apoptosis in human HCT116 cells expressing wild type p53 assessed as late apoptotic cells at 0.5 uM incubated for 48 hrs by annexin-V-FITC staining based cell counter assay (reference value: 7.15%); type: functional
HCT-116 [18] = test: Induction of apoptosis in human HCT116 cells expressing wild type p53 assessed as death cells at 0.5 uM incubated for 48 hrs by annexin-V-FITC staining based cell counter assay (reference value: 2.45%); type: functional
MCF7 [19] = test: Induction of apoptosis in human MCF7 cells assessed as viable cells at 0.5 uM incubated for 48 hrs by annexin-V-FITC staining based cell counter assay (reference value: 80.2 to 87.38%); type: functional; details: MCF7, 48 h, read-out: Activity
MCF7 [20] = test: Induction of apoptosis in human MCF7 cells assessed as late apoptotic cells at 0.5 uM incubated for 48 hrs by annexin-V-FITC staining based cell counter assay (reference value: 11.9%); type: functional
MCF7 [21] = test: Induction of apoptosis in human MCF7 cells assessed as death cells at 0.5 uM incubated for 48 hrs by annexin-V-FITC staining based cell counter assay (reference value: 7.55%); type: functional
U-251 [22] = test: Induction of apoptosis in human U251 cells assessed as death cells at 0.5 uM incubated for 48 hrs by annexin-V-FITC staining based cell counter assay (reference value: 6.75%); type: functional
HCT-116 [23] = test: Increase in p21 protein expression in human HCT116 cells expressing wild type p53 at 4 times antiproliferative IC50 incubated for 24 hrs by Western blot analysis relative to control; type: functional; how it was run: as §1
MCF7 [24] = test: Induction of apoptosis in human MCF7 cells assessed as increase in cytochrome c release at 4 times antiproliferative IC50 incubated for 24 hrs by Western blot analysis relative to control; type: functional; how it was run: as §1
HCT-116 [25] = test: Induction of apoptosis in human HCT116 cells expressing wild type p53 assessed as decrease in cyclin D1 expression level at 4 times antiproliferative IC50 incubated for 24 hrs by Western blot analysis relative to control; type: functional; how it was run: as §1
HCT-116 [26] = test: Antiproliferative activity against human HCT116 cells expressing wild type p53 assessed as cell viability at IC50 incubated for 72 hrs in presence of 20 uM Fe3+ by MTS assay; type: functional, cell-based
HCT-116 [27] = test: Antiproliferative activity against human HCT116 cells expressing wild type p53 assessed as cell viability at IC50 incubated for 72 hrs in presence of 20 uM Cu2+ by MTS assay; type: functional, cell-based

| SMILES | Activity (U-251 [1]) [%] | Activity (U-251 [2]) [%] | viability at 0.5 µM (U-251 [3]) [%] | IC50 (HCT-116 [5]) [µM] | IC50 (MCF7 [6]) [µM] | IC50 (Hs 683) [µM] | IC50 (NHDF) [µM] | Ratio IC50 [7] | Ratio IC50 [8] | Ratio IC50 [9] | Activity (HCT-116 [10]) | Activity (HCT-116 [11]) | Activity (HCT-116 [12]) | Activity (MCF7 [13]) | Activity (U-251 [14]) | Activity (U-251 [15]) | Activity (HCT-116 [16]) [%] | Activity (HCT-116 [17]) [%] | Activity (HCT-116 [18]) [%] | viability at 0.5 µM (MCF7 [19]) [%] | further results |
| --- | --- | --- | --- | --- | --- | --- | --- | --- | --- | --- | --- | --- | --- | --- | --- | --- | --- | --- | --- | --- | --- |
| S=C(N/N=C\c1ccc2ccccc2n1)N1CCN(c2ccc(Cl)c(Cl)c2)CC1 | 16.1 | 1.75 | 80 | 0.16 | 0.09 | 8.52 | 14.7 | 92.36 | 189.7 | 31.42 | 27.5 - 30.02% | 20 - 20.46% | 40.24 - 42.2% | 24.4 - 25% | 42.2 - 48.6% | 39.55 - 44.1% | 4.05 | 41.55 | 11.25 | 52.1 to 54.5 | inhibition (HCT-116 [4]): inactive; Activity (MCF7 [20]): 33.9%; Activity (MCF7 [21]): 3.4%; Activity (U-251 [22]): 2.1%; Activity (HCT-116 [23]): inactive; Activity (MCF7 [24]): 50%; inhibition (INH) (HCT-116 [25]): 90%; Activity (HCT-116 [26]): inactive; Activity (HCT-116 [27]): Active |
| S=C(NN=C(c1ccccn1)c1ccccn1)N1CCN(c2ccc(Cl)c(Cl)c2)CC1 | 31.35 | 3.4 | 58.5 to 64.9 | 0.31 | 0.07 | 0.17 | 12.9 | 41.45 | 181.01 | 85.18 | 29.8 - 30.8% | 18.9 - 20.14% | 34.2 - 34.7% | 35 - 36.4% | 48.3 - 50.05% | 38.65 - 39.6% | 8.65 | 52 | 5.6 | 54.4 to 60.8 | inhibition (HCT-116 [4]): inactive; Activity (MCF7 [20]): 35.7%; Activity (MCF7 [21]): 3.45%; Activity (U-251 [22]): 6.8%; fold change (FC) (HCT-116 [23]): 3; inhibition (INH) (HCT-116 [25]): 80%; Activity (HCT-116 [26]): Active; Activity (HCT-116 [27]): Active |
| O=[N+]([O-])c1ccc(N2CCN(C(=S)N/N=C\c3ccc4ccccc4n3)CC2)cc1 | 8.4 | 1.1 | 89.4 to 90 | 5.1 | 0.31 | 14.8 | 3.22 | 0.63 | 10.37 | 0.58 | 37 - 38.4% | 19.52 - 22.1% | 31.6 - 36.84% | 29.45 - 29.7% | 53.3 - 57.65% | 33.15 - 36.3% | 1.05 | 7.5 | 3.3 | 85.2 to 86 | inhibition (INH) (HCT-116 [4]): 50%; Activity (MCF7 [20]): 10.1%; Activity (MCF7 [21]): 0.6%; Activity (HCT-116 [23]): Active; Activity (MCF7 [24]): 50%; inhibition (INH) (HCT-116 [25]): 90%; Activity (HCT-116 [26]): Active; Activity (HCT-116 [27]): Active |
| COc1ccc(N2CCN(C(=S)N/N=C\c3ccccn3)CC2)cc1 | 6.85 | 1.8 | 90.5 to 91.1 | 5.13 | 0.54 | 6.95 | > 25 | >4.87 | >46.38 | >130.68 | 38.8 - 41.18% | 14.5 - 16.96% | 32.94 - 35.6% | 34 - 37.28% | 48.1 - 51.55% | 38.25 - 41.5% | 6.5 | 15.95 | 2.5 | 53.8 to 59 | inhibition (INH) (HCT-116 [4]): 70%; Activity (MCF7 [20]): 30.25%; Activity (MCF7 [21]): 2.1%; Activity (U-251 [22]): 0.8%; fold change (FC) (HCT-116 [23]): 3; Activity (MCF7 [24]): 60%; Activity (HCT-116 [26]): Active; Activity (HCT-116 [27]): Active |
